As a reminder, the mortality is the percentage killed.

Structures are written as SMILES.

In one experiment the test system is Brugia malayi. Briefly: Antifilarial activity against Brugia malayi (female) at 5 ppm in the first 5 days (100% mortality); NM=No Mortality. It is filed as functional, organism-based.
Settings: not given
With `COc1c(C)cc2c(c1O)C(=O)c1ccccc1C2=O`, the Mortality entry is “No mortality”.

On to `O=C1c2ccccc2C(=O)c2c(O)cc(O)cc21`, for which the Mortality result was “No mortality”.

For `COc1c(C)cc2c(c1O)C(=O)c1c(O)cccc1C2=O`, the Mortality entry is “No mortality”.

Another experiment deals with Brugia malayi. Briefly: Compound causing 100% mortality of Brugia malayi female adult worms at 50 ppm concentration. It is filed as functional.
Settings: not given
In short, it runs like this:
(§1)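 Dose-response on adult female B. malayi in RPMI 1640 with penicillin/streptomycin. Concentrations ranged from 50 to 3.12 ppm, with compounds delivered in DMSO; solvent controls received 2% DMSO. Movement and mortality were monitored daily. Read-out was days to 100% worm mortality at each concentration.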
`Cc1cc2c(c(O)c1O)C(=O)c1ccccc1C2=O` registered a Mortality of 1 days.

In turn, `O=C1c2ccccc2C(=O)c2c1cc(O)c(O)c2O` yielded a Mortality of 2 days.

Consider `COc1c(C)cc2c(c1O)C(=O)c1c(O)cccc1C2=O`, for which the Mortality amounted to 1 days.

`Cc1cc2c(c(O)c1O)C(=O)c1c(O)cccc1C2=O`: the Mortality worked out at 2 days.

Another experiment deals with Brugia malayi. Kind of experiment: Antifilarial activity of anthraquinone against Brugia malayi (female) at 5 ppm in the first 5 days (100% mortality). It is filed as functional. The conditions noted are these: 120 h.
In turn, `Cc1c(O)c(O)cc2c1C(=O)c1ccccc1C2=O` showed a mortality at 5 ppm of 7%.

In a further experiment the test system is Brugia malayi. Kind of experiment: Antifilarial activity against Brugia malayi (male) at 5 ppm in the first 5 days (100% mortality). It is filed as functional. The conditions noted are these: 120 h.
In turn, `CCCSc1ccc2[nH]c(NC(=O)OC)nc2c1` [ALBENDAZOLE] returned a mortality at 5 ppm of 9%.

As to `Cc1cc2c(c(O)c1O)C(=O)c1ccccc1C2=O`, the mortality at 5 ppm was 6%.

Compound `O=C1c2cc(O)c(O)c(O)c2C(=O)c2cccc(O)c21` showed a mortality at 5 ppm of 6%.

Consider `Cc1c(O)c(O)cc2c1C(=O)c1c(O)cccc1C2=O`, for which the mortality at 5 ppm was found to be 5%.

The compound `Cc1cc2c(c(O)c1O)C(=O)c1c(O)cccc1C2=O` yielded a mortality at 5 ppm of 5%.

The subject of a further experiment is Brugia malayi. Briefly: Compound causing 100% mortality of Brugia malayi female adult worms at 12.5 ppm concentration. Format: functional.
Settings: not given
In short, it runs like this: as §1
Take `Cc1cc2c(c(O)c1O)C(=O)c1ccccc1C2=O`: the Mortality is 4 days.

On to `O=C1c2ccccc2C(=O)c2c1cc(O)c(O)c2O`, for which the Mortality worked out at 4 days.

For the compound `COc1c(C)cc2c(c1O)C(=O)c1c(O)cccc1C2=O`, the Mortality was 4 days.

Take `Cc1cc2c(c(O)c1O)C(=O)c1c(O)cccc1C2=O`: the Mortality turned out to be 4 days.

The subject of a further experiment is Brugia malayi. Kind of experiment: Antifilarial activity against Brugia malayi (female) at 5 ppm in the first 5 days (100% mortality). It is filed as functional. As to conditions: 120 h.
`CCCSc1ccc2[nH]c(NC(=O)OC)nc2c1` [ALBENDAZOLE]: the mortality at 5 ppm turned out to be 16%.

As to `COc1cccc2c1C(=O)c1c(cc(C)c(OC)c1O)C2=O`, the mortality at 5 ppm turned out to be 7%.

Regarding `O=C1c2cc(O)cc(O)c2C(=O)c2cccc(O)c21`, the mortality at 5 ppm was determined as 7%.

With `COc1c(C)cc2c(c1OC)C(=O)c1ccccc1C2=O`, the mortality at 5 ppm is 11%.

The compound `O=C1c2ccccc2C(=O)c2c1ccc(O)c2O` [ATHRAQUINONES A] yielded a mortality at 5 ppm of 5%.

Consider `Cc1cc2c(c(O)c1O)C(=O)c1ccccc1C2=O`, for which the mortality at 5 ppm is 5%.

In turn, `O=C1c2ccc(O)c(O)c2C(=O)c2cccc(O)c21` gave a mortality at 5 ppm of 9%.

With `O=C1c2ccccc2C(=O)c2c1cc(O)c(O)c2O`, the mortality at 5 ppm was found to be 5%.

For `O=C1c2cc(O)c(O)c(O)c2C(=O)c2cccc(O)c21`, the mortality at 5 ppm is 5%.

`Cc1c(O)c(O)cc2c1C(=O)c1c(O)cccc1C2=O`: the mortality at 5 ppm is 3%.

With `O=C1c2cccc(O)c2C(=O)c2c1ccc(O)c2O`, the mortality at 5 ppm came to 14%.

As to `O=C1c2cc(O)c(O)cc2C(=O)c2c(O)cccc21`, the mortality at 5 ppm turned out to be 5%.

`COc1cc2c(c(C)c1OC)C(=O)c1c(O)cccc1C2=O`: the mortality at 5 ppm came out at 9%.

For `O=C1c2cccc(O)c2C(=O)c2c(O)ccc(O)c21`, the mortality at 5 ppm turned out to be 9%.

`O=C1c2ccccc2C(=O)c2c(O)ccc(O)c21` [QUINIZARIN] showed a mortality at 5 ppm of 10%.

For the compound `Cc1cc2c(c(O)c1O)C(=O)c1c(O)cccc1C2=O`, the mortality at 5 ppm was 5%.

A further experiment relates to Brugia malayi. Kind of experiment: Compound causing 100% mortality of Brugia malayi female adult worms at 3.125 ppm concentration. Format: functional.
Settings: not given
The essentials:
as §1
Consider `Cc1cc2c(c(O)c1O)C(=O)c1ccccc1C2=O`, for which the Mortality worked out at 6 days.

Turning to `O=C1c2ccccc2C(=O)c2c1cc(O)c(O)c2O`, the Mortality was determined as 5 days.

Another experiment relates to Brugia malayi. Kind of experiment: Compound causing 100% mortality of Brugia malayi female adult worms at 25 ppm concentration. It is filed as functional.
Settings: not given
The essentials:
as §1
With `Cc1cc2c(c(O)c1O)C(=O)c1ccccc1C2=O`, the Mortality stood at 3 days.

With `O=C1c2ccccc2C(=O)c2c1cc(O)c(O)c2O`, the Mortality came out at 4 days.

`COc1c(C)cc2c(c1O)C(=O)c1c(O)cccc1C2=O` came in with a Mortality of 2 days.

As for `Cc1cc2c(c(O)c1O)C(=O)c1c(O)cccc1C2=O`, the Mortality is 3 days.

The next experiment concerns Brugia malayi. Briefly: Compound causing 100% mortality of Brugia malayi female adult worms at 6.25 ppm concentration. It is filed as functional.
Settings: not given
The essentials:
as §1
The compound `Cc1cc2c(c(O)c1O)C(=O)c1ccccc1C2=O` displayed a Mortality of 5 days.

On to `O=C1c2ccccc2C(=O)c2c1cc(O)c(O)c2O`, for which the Mortality amounted to 5 days.

Take `COc1c(C)cc2c(c1O)C(=O)c1c(O)cccc1C2=O`: the Mortality is 8 days.

Take `Cc1cc2c(c(O)c1O)C(=O)c1c(O)cccc1C2=O`: the Mortality came to 5 days.

Another experiment deals with Brugia malayi. Briefly: Compound causing 100% mortality of Brugia malayi female adult worms at 3.125 ppm concentration; no mortality.
Settings: not given
Format: functional, organism-based. In short, it runs like this: as §1
On to `COc1c(C)cc2c(c1O)C(=O)c1c(O)cccc1C2=O`, for which the Mortality entry was “no mortality”.

Regarding `Cc1cc2c(c(O)c1O)C(=O)c1c(O)cccc1C2=O`, the Mortality result is “no mortality”.
